Reference: ChEMBL document CHEMBL2157880, “Synthesis, antimycobacterial and antibacterial activity of ciprofloxacin derivatives containing a N-substituted benzyl moiety” (2012)
Converted amounts (≈) assume the structure as drawn.

Legend:
Assay type in all cases: functional
Enterococcus faecium [1] = test: Antibacterial activity against Enterococcus faecium 10-9 after 18 to 24 hrs by NCCLS method
Procedure, shortened: (§1)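 Standard NCCLS (M100-S11) MIC testing against Gram-positive and Gram-negative strains. Plates were incubated at 35 °C for 18–24 h. The MIC was read as the lowest concentration giving complete inhibition of visible bacterial growth.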

Klebsiella pneumoniae [2] = test: Antibacterial activity against extended spectrum beta-lactamases producing Klebsiella pneumoniae 10-1 after 18 to 24 hrs by NCCLS method; procedure, shortened: as §1
Escherichia coli [3] = test: Antibacterial activity against extended spectrum beta-lactamases producing Escherichia coli 10-2 after 18 to 24 hrs by NCCLS method; procedure, shortened: as §1
Staphylococcus aureus [4] = test: Antibacterial activity against methicillin-resistant Staphylococcus aureus 10-13 after 18 to 24 hrs by NCCLS method
Procedure, shortened: (§2)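 Incubated at 35 °C for 18–24 h under NCCLS (M100-S11) standards. MIC was read as the lowest concentration giving complete inhibition of visible bacterial growth.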

Staphylococcus aureus [5] = test: Antibacterial activity against methicillin-resistant Staphylococcus aureus 10-11 after 18 to 24 hrs by NCCLS method; procedure, shortened: as §2
Klebsiella pneumoniae [6] = test: Antibacterial activity against extended spectrum beta-lactamases producing Klebsiella pneumoniae 10-2 after 18 to 24 hrs by NCCLS method; procedure, shortened: as §1
Escherichia coli [7] = test: Antibacterial activity against Escherichia coli 10-3 after 18 to 24 hrs by NCCLS method; procedure, shortened: as §1
Escherichia coli [8] = test: Antibacterial activity against extended spectrum beta-lactamases producing Escherichia coli 10-4 after 18 to 24 hrs by NCCLS method; procedure, shortened: as §1
Escherichia coli [9] = test: Antibacterial activity against Escherichia coli 10-1 after 18 to 24 hrs by NCCLS method; procedure, shortened: as §1
[10] = tested on: Staphylococcus epidermidis; test: Antibacterial activity against methicillin-resistant Staphylococcus epidermidis 10-10 after 18 to 24 hrs by NCCLS method; procedure, shortened: as §2
Klebsiella pneumoniae [11] = test: Antibacterial activity against Klebsiella pneumoniae 10-2 after 18 to 24 hrs by NCCLS method; procedure, shortened: as §1
Klebsiella pneumoniae [12] = test: Antibacterial activity against extended spectrum beta-lactamases producing Klebsiella pneumoniae 10-3 after 18 to 24 hrs by NCCLS method; procedure, shortened: as §1
Pseudomonas aeruginosa [13] = test: Antibacterial activity against Pseudomonas aeruginosa 10-18 after 18 to 24 hrs by NCCLS method; procedure, shortened: as §1
Staphylococcus aureus [14] = test: Antibacterial activity against methicillin-sensitive Staphylococcus aureus 10-14 after 18 to 24 hrs by NCCLS method; procedure, shortened: as §1
Klebsiella pneumoniae [15] = test: Antibacterial activity against Klebsiella pneumoniae 10-4 after 18 to 24 hrs by NCCLS method; procedure, shortened: as §1
Enterococcus faecalis [16] = test: Antibacterial activity against Enterococcus faecalis 10-6 after 18 to 24 hrs by NCCLS method; procedure, shortened: as §1
Streptococcus pneumoniae [17] = test: Antibacterial activity against Streptococcus pneumoniae 10-6 after 18 to 24 hrs by NCCLS method; procedure, shortened: as §1
Staphylococcus aureus [18] = test: Antibacterial activity against methicillin-resistant Staphylococcus aureus 10-15 after 18 to 24 hrs by NCCLS method; procedure, shortened: as §2
Pseudomonas aeruginosa [19] = test: Antibacterial activity against Pseudomonas aeruginosa 10-20 after 18 to 24 hrs by NCCLS method; procedure, shortened: as §1
Enterococcus faecalis [20] = test: Antibacterial activity against Enterococcus faecalis 10-5 after 18 to 24 hrs by NCCLS method; procedure, shortened: as §1
Escherichia coli [21] = test: Antibacterial activity against Escherichia coli 10-2 after 18 to 24 hrs by NCCLS method; procedure, shortened: as §1
Streptococcus pneumoniae [22] = test: Antibacterial activity against Streptococcus pneumoniae 10-1 after 18 to 24 hrs by NCCLS method; procedure, shortened: as §1
Enterococcus faecium [23] = test: Antibacterial activity against Enterococcus faecium 10-6 after 18 to 24 hrs by NCCLS method; procedure, shortened: as §1
Pseudomonas aeruginosa [24] = test: Antibacterial activity against Pseudomonas aeruginosa 10-5 after 18 to 24 hrs by NCCLS method; procedure, shortened: as §1
Pseudomonas aeruginosa [25] = test: Antibacterial activity against Pseudomonas aeruginosa 10-15 after 18 to 24 hrs by NCCLS method; procedure, shortened: as §1
Escherichia coli [26] = test: Antibacterial activity against Escherichia coli ATCC 25922 after 18 to 24 hrs by NCCLS method; procedure, shortened: as §1
Escherichia coli [27] = test: Antibacterial activity against extended spectrum beta-lactamases producing Escherichia coli 10-3 after 18 to 24 hrs by NCCLS method; procedure, shortened: as §1
[28] = tested on: Staphylococcus epidermidis; test: Antibacterial activity against methicillin-sensitive Staphylococcus epidermidis 10-15 after 18 to 24 hrs by NCCLS method; procedure, shortened: as §2
Klebsiella pneumoniae [29] = test: Antibacterial activity against Klebsiella pneumoniae 10-3 after 18 to 24 hrs by NCCLS method; procedure, shortened: as §1
[30] = tested on: Mycobacterium tuberculosis; test: Antimycobacterial activity against Mycobacterium tuberculosis H37Rv ATCC 27294 by microplate alamar blue assay
Procedure, shortened: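 Microplate Alamar Blue fluorescence assay on strain H37Rv ATCC 27294. MIC was the lowest concentration cutting fluorescence by ≥90% against the mean of replicate bacterium-only controls.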

Pseudomonas aeruginosa [31] = test: Antibacterial activity against Pseudomonas aeruginosa 10-12 after 18 to 24 hrs by NCCLS method; procedure, shortened: as §1
[32] = tested on: Staphylococcus epidermidis; test: Antibacterial activity against methicillin-resistant Staphylococcus epidermidis 10-13 after 18 to 24 hrs by NCCLS method; procedure, shortened: as §2
Pseudomonas aeruginosa [33] = test: Antibacterial activity against Pseudomonas aeruginosa 10-9 after 18 to 24 hrs by NCCLS method; procedure, shortened: as §1
Staphylococcus aureus [34] = test: Antibacterial activity against methicillin-sensitive Staphylococcus aureus 10-13 after 18 to 24 hrs by NCCLS method; procedure, shortened: as §1
[35] = tested on: Staphylococcus epidermidis; test: Antibacterial activity against methicillin-sensitive Staphylococcus epidermidis 10-11 after 18 to 24 hrs by NCCLS method; procedure, shortened: as §1
Enterococcus faecalis [36] = test: Antibacterial activity against Enterococcus faecalis 10-7 after 18 to 24 hrs by NCCLS method; procedure, shortened: as §1
Staphylococcus aureus [37] = test: Antibacterial activity against methicillin-sensitive Staphylococcus aureus 10-11 after 18 to 24 hrs by NCCLS method; procedure, shortened: as §1
Staphylococcus aureus [38] = test: Antibacterial activity against Staphylococcus aureus ATCC 2592 after 18 to 24 hrs by NCCLS method; procedure, shortened: as §1

Structure (SMILES)	MIC (Enterococcus faecium [1])	MIC (Klebsiella pneumoniae [2])	MIC (Escherichia coli [3])	MIC (Staphylococcus aureus [4])	MIC (Staphylococcus aureus [5])	MIC (Klebsiella pneumoniae [6])	MIC (Escherichia coli [7])	MIC (Escherichia coli [8])	MIC (Escherichia coli [9])	MIC [10]	MIC (Klebsiella pneumoniae [11])	MIC (Klebsiella pneumoniae [12])	MIC (Pseudomonas aeruginosa [13])	MIC (Staphylococcus aureus [14])	MIC (Klebsiella pneumoniae [15])	MIC (Enterococcus faecalis [16])	MIC (Streptococcus pneumoniae [17])	MIC (Staphylococcus aureus [18])	MIC (Pseudomonas aeruginosa [19])	MIC (Enterococcus faecalis [20])	also measured
COc1cc(CN2CCN(c3cc4c(cc3F)c(=O)c(C(=O)O)cn4C3CC3)CC2)cc(OC)c1OC	32 µg/mL (≈ 62.6 µM)	> 128 µg/mL	> 128 µg/mL	128 µg/mL (≈ 250 µM)	64 µg/mL (≈ 125 µM)	> 128 µg/mL	> 128 µg/mL	> 128 µg/mL	> 128 µg/mL	32 µg/mL (≈ 62.6 µM)	> 128 µg/mL	> 128 µg/mL	128 µg/mL (≈ 250 µM)	0.25 µg/mL (≈ 0.489 µM)	> 128 µg/mL	64 µg/mL (≈ 125 µM)	64 µg/mL (≈ 125 µM)	32 µg/mL (≈ 62.6 µM)	64 µg/mL (≈ 125 µM)	8 µg/mL (≈ 15.6 µM)	MIC (Escherichia coli [21]): 32 µg/mL (≈ 62.6 µM); MIC (Streptococcus pneumoniae [22]): 4 µg/mL (≈ 7.82 µM); MIC (Enterococcus faecium [23]): 4 µg/mL (≈ 7.82 µM); MIC (Pseudomonas aeruginosa [24]): 32 µg/mL (≈ 62.6 µM); MIC (Pseudomonas aeruginosa [25]): 64 µg/mL (≈ 125 µM); MIC (Escherichia coli [26]): 1 µg/mL (≈ 1.95 µM); MIC (Escherichia coli [27]): > 128 µg/mL; MIC [28]: 32 µg/mL (≈ 62.6 µM); MIC (Klebsiella pneumoniae [29]): 32 µg/mL (≈ 62.6 µM); MIC [30]: 32 µg/mL (≈ 62.6 µM); MIC (Pseudomonas aeruginosa [31]): 32 µg/mL (≈ 62.6 µM); MIC [32]: 32 µg/mL (≈ 62.6 µM); MIC (Pseudomonas aeruginosa [33]): 32 µg/mL (≈ 62.6 µM); MIC (Staphylococcus aureus [34]): 0.5 µg/mL (≈ 0.977 µM); MIC [35]: 0.5 µg/mL (≈ 0.977 µM); MIC (Enterococcus faecalis [36]): 64 µg/mL (≈ 125 µM); MIC (Staphylococcus aureus [37]): 0.25 µg/mL (≈ 0.489 µM); MIC (Staphylococcus aureus [38]): 0.25 µg/mL (≈ 0.489 µM)
COc1cccc(CN2CCN(c3cc4c(cc3F)c(=O)c(C(=O)O)cn4C3CC3)CC2)c1OC	32 µg/mL (≈ 66.5 µM)	> 128 µg/mL	> 128 µg/mL	32 µg/mL (≈ 66.5 µM)	16 µg/mL (≈ 33.2 µM)	> 128 µg/mL	> 128 µg/mL	128 µg/mL (≈ 266 µM)	> 128 µg/mL	8 µg/mL (≈ 16.6 µM)	> 128 µg/mL	> 128 µg/mL	64 µg/mL (≈ 133 µM)	0.125 µg/mL (≈ 0.26 µM)	> 128 µg/mL	> 128 µg/mL	32 µg/mL (≈ 66.5 µM)	16 µg/mL (≈ 33.2 µM)	128 µg/mL (≈ 266 µM)	8 µg/mL (≈ 16.6 µM)	MIC (Escherichia coli [21]): 32 µg/mL (≈ 66.5 µM); MIC (Streptococcus pneumoniae [22]): 2 µg/mL (≈ 4.15 µM); MIC (Enterococcus faecium [23]): 4 µg/mL (≈ 8.31 µM); MIC (Pseudomonas aeruginosa [24]): 32 µg/mL (≈ 66.5 µM); MIC (Pseudomonas aeruginosa [25]): 32 µg/mL (≈ 66.5 µM); MIC (Escherichia coli [26]): 0.5 µg/mL (≈ 1.04 µM); MIC (Escherichia coli [27]): > 128 µg/mL; MIC [28]: 8 µg/mL (≈ 16.6 µM); MIC (Klebsiella pneumoniae [29]): 16 µg/mL (≈ 33.2 µM); MIC [30]: 2 µg/mL (≈ 4.15 µM); MIC (Pseudomonas aeruginosa [31]): 32 µg/mL (≈ 66.5 µM); MIC [32]: 32 µg/mL (≈ 66.5 µM); MIC (Pseudomonas aeruginosa [33]): 64 µg/mL (≈ 133 µM); MIC (Staphylococcus aureus [34]): 0.03 µg/mL (≈ 0.0623 µM); MIC [35]: 0.25 µg/mL (≈ 0.519 µM); MIC (Enterococcus faecalis [36]): 32 µg/mL (≈ 66.5 µM); MIC (Staphylococcus aureus [37]): 0.03 µg/mL (≈ 0.0623 µM); MIC (Staphylococcus aureus [38]): 0.06 µg/mL (≈ 0.125 µM)
